Series [1] has as its system NCI-H1581. Description: Antiproliferative activity against FGFR1-amplified human NCI-H1581 cells after 72 hrs by CCK8/MTT assay. The class given is functional, cell-based. The conditions noted are these: NCI-H1581, 72 h. On the technique in general: Tetrazolium assays rely on reduction of a dye to a coloured formazan, in cell work by metabolically active cells.
Series [2] deals with Fibroblast growth factor receptor 1 (Homo sapiens, UniProt P11362). Description: Inhibition of recombinant human FGFR1 using poly (Glu, Tyr) 4:1 as substrate after 60 mins by ELISA.
For series [3], the target named is Vascular endothelial growth factor receptor 2 (Homo sapiens, UniProt P35968). Briefly: Inhibition of recombinant human VEGFR2 using poly (Glu, Tyr) 4:1 as substrate after 60 mins by ELISA. (In an ELISA, binding on a coated surface is turned into a signal by an enzyme label.)
The test system of series [4] is NCI-H1581. Briefly: Antitumor activity against human NCI-H1581 cells xenografted in nude mouse assessed as tumor growth inhibition at 20 mg/kg administered as qd for 21 days measured on day 21 post last dose relative to vehicle-treated control. The conditions noted are these: NCI-H1581, 504 h, read-out: TGI. The class given is functional. (In xenograft studies the graft and the host belong to different species.)

Series [5] in a line: cells. The conditions noted are these: Homo sapiens, KG-1, 72 h.
A short description of series [6]: cells. The conditions noted are these: Homo sapiens, SNU-16, 72 h.
Series [7] can be described thus: cells. The conditions noted are these: Homo sapiens, RT-112, 72 h.
Series [8] can be described thus: Cmax in Sprague-Dawley rat at 1 mg/kg, iv. It is filed as ADME, organism-based. Also noted: dose 1 mg/kg, route intravenous. The conditions noted are these: in vivo.
A short description of series [9]: Cmax in Sprague-Dawley rat at 5 mg/kg, po. It is filed as ADME, organism-based. Also noted: dose 5 mg/kg, route oral. The conditions noted are these: in vivo. Put shortly: (§1)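 Male SD rats (n = 3) dosed orally by gavage at 5 mg/kg as a suspension in 0.5% CMC-Na. Quantified by LC-MS/MS. An IV arm (1 mg/kg) was run in parallel.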
Series [10] can be described thus: Tmax in Sprague-Dawley rat at 5 mg/kg, po. The conditions noted are these: in vivo. The class given is ADME, organism-based. Put shortly:
as §1

Series [11] is described as follows: Half life in Sprague-Dawley rat at 1 mg/kg, iv. The class given is ADME, organism-based. The conditions noted are these: in vivo.
Series [12] is described as follows: AUC (0 to infinity) in Sprague-Dawley rat at 1 mg/kg, iv. Set-up: dose 1 mg/kg, time infinity, route intravenous. The conditions noted are these: in vivo. The class given is ADME, organism-based.
A short description of series [13]: AUC (0 to infinity) in Sprague-Dawley rat at 5 mg/kg, po. The conditions noted are these: in vivo. Also noted: dose 5 mg/kg, route oral, time infinity. The class given is ADME, organism-based. Put shortly: as §1
The nature of series [14]: Clearance in Sprague-Dawley rat at 1 mg/kg, iv. The class given is ADME, organism-based. The conditions noted are these: in vivo.
Series [15] can be described thus: Volume of distribution at steady state in Sprague-Dawley rat at 1 mg/kg, iv. It is filed as ADME, organism-based. The conditions noted are these: in vivo, read-out: Vdss.
The nature of series [16]: Oral bioavailability in Sprague-Dawley rat at 5 mg/kg. It is filed as ADME, organism-based. The conditions noted are these: in vivo. The gist of the method: as §1

Sequence of Vascular endothelial growth factor receptor 2 (P35968 whole entry): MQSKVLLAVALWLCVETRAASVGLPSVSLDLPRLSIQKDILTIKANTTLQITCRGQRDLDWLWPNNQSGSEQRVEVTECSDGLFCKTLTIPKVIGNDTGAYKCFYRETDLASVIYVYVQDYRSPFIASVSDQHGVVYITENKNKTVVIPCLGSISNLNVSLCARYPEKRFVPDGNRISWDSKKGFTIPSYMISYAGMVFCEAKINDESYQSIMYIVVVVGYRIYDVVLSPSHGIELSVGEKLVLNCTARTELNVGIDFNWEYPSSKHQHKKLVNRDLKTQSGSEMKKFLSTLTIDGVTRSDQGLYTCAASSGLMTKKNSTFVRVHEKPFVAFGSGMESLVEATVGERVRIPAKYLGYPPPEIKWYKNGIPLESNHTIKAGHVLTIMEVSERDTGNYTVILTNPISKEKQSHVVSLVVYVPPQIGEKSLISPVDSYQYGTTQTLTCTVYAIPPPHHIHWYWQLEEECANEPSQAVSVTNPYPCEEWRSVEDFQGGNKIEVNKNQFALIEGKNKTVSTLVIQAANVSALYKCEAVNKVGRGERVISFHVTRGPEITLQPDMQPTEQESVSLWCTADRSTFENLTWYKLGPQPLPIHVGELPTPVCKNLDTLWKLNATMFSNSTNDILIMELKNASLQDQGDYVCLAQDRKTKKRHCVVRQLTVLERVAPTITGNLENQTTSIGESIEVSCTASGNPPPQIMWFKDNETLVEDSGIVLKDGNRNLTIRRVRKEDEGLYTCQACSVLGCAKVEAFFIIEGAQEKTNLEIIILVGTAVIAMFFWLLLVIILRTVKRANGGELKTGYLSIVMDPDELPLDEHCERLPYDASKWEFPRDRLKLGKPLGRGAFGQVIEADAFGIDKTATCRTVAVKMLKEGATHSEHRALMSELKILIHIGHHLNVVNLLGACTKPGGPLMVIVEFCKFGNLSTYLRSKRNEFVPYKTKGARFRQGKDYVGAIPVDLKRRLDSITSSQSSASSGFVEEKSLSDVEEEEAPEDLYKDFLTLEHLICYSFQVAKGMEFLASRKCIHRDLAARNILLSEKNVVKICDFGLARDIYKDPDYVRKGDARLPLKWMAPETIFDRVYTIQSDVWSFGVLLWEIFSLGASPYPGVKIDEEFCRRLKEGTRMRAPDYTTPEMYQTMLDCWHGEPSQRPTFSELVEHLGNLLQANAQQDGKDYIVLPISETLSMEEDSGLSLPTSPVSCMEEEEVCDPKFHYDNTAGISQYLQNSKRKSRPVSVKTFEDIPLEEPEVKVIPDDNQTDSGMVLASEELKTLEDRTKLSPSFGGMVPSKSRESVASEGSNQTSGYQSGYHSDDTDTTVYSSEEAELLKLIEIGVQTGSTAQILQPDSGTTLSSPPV
Sequence of Fibroblast growth factor receptor 1 (P11362 whole entry): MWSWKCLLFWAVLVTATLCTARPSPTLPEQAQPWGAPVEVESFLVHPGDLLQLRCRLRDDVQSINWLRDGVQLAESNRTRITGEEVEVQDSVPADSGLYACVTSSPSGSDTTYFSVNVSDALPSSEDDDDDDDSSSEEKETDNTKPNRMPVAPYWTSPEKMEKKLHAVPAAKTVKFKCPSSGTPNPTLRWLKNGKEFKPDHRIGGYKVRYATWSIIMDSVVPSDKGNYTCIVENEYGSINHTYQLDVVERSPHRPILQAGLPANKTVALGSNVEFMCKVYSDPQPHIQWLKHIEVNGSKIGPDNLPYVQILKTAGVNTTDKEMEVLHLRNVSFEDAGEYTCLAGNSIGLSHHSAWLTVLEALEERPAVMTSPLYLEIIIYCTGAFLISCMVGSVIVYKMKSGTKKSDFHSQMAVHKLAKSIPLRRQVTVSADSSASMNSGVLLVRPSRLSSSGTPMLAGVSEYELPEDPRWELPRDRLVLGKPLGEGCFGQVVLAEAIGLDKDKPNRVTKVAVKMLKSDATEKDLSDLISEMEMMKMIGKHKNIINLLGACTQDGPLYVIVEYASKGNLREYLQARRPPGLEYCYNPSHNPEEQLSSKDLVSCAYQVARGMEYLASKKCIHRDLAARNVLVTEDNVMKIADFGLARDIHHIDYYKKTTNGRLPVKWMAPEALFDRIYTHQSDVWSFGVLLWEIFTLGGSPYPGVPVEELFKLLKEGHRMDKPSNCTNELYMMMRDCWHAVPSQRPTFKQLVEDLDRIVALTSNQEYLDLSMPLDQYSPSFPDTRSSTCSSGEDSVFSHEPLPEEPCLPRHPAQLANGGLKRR

In the case of `c1cncc(COc2ccc3[nH]nc(-c4nc5cc(N6CCCCC6)ccc5[nH]4)c3c2)c1`, the 50% inhibitory concentration (IC50) (usually the point on the concentration scale where inhibition reaches its midpoint) in the series with NCI-H1581 [1] came to 1860 nM.

As for `COCCNc1ccc2[nH]c(-c3n[nH]c4ccc(OC(C)c5c(Cl)cncc5Cl)cc34)nc2c1` (stereo not drawn), in the series on NCI-H1581 [1], the IC50 turned out to be 1.2 nM.

In the series with NCI-H1581 [1], `c1ccc(COc2ccc3[nH]nc(-c4nc5cc(N6CCCCC6)ccc5[nH]4)c3c2)nc1` showed an IC50 of 1230 nM.

In the series with NCI-H1581 [1], `COc1ccc2[nH]c(-c3n[nH]c4ccc(OC(C)c5c(Cl)cncc5Cl)cc34)nc2c1` (stereo not drawn) registered a concentration for half-maximal inhibition (IC50) of 315 nM.

In turn, `c1cc(COc2ccc3[nH]nc(-c4nc5cc(N6CCCCC6)ccc5[nH]4)c3c2)ccn1` displayed an IC50 in the series with NCI-H1581 [1] of 5020 nM.

For the compound `C[C@H](Oc1ccc2[nH]nc(-c3nc4cc(N5CCN(C)CC5)ccc4[nH]3)c2c1)c1c(Cl)cncc1Cl`, the IC50 in series [2] was 9.4 nM; with NCI-H1581 [1] it was 130 nM.

Regarding `CC(Oc1ccc2[nH]nc(-c3nc4cc(N5CCN(C)CC5)ccc4[nH]3)c2c1)c1c(Cl)cncc1Cl` (stereo not drawn), the values for the IC50 (in [2]; with NCI-H1581 [1]; in series [3]) were 1 nM, 1 nM and 8 nM, respectively.

For `C[C@@H](Oc1ccc2[nH]nc(/C=C/c3cnn(CCO)c3)c2c1)c1c(Cl)cncc1Cl` [LY-2874455], the IC50 with NCI-H1581 [1] is less than 0.5 nM; in series [3] it was 5.8 nM.

On to `CCC(Oc1ccc2[nH]nc(-c3nc4cc(N5CCCCC5)ccc4[nH]3)c2c1)c1c(Cl)cncc1Cl` (stereo not drawn), for which the IC50 in the series with NCI-H1581 [1] was 380 nM.

For `CC(Oc1ccc2[nH]nc(-c3nc4cc(C5CCN(C)CC5)ccc4[nH]3)c2c1)c1c(Cl)cncc1Cl` (stereo not drawn), the IC50 stood at 1.6 nM in the series with NCI-H1581 [1] and 7.8 nM in series [3].

As to `CC(Oc1ccc2[nH]nc(-c3nc4ccccc4s3)c2c1)c1c(Cl)cncc1Cl` (stereo not drawn), in the series on NCI-H1581 [1], the IC50 is more than 10000 nM.

For the compound `Clc1cncc(Cl)c1COc1ccc2[nH]nc(-c3nc4cc(N5CCCCC5)ccc4[nH]3)c2c1`, in the series with NCI-H1581 [1], the IC50 was found to be 159 nM.

In the case of `CNc1ccc2[nH]c(-c3n[nH]c4ccc(OC(C)c5c(Cl)cncc5Cl)cc34)nc2c1` (stereo not drawn), in the series with NCI-H1581 [1], the half-maximal inhibitory concentration (IC50) came to 5.5 nM.

Regarding `CC(Oc1ccc2[nH]nc(-c3nc4cc(NCCN(C)C)ccc4[nH]3)c2c1)c1c(Cl)cncc1Cl` (stereo not drawn), it took 1.1 nM to reach half-maximal inhibition with NCI-H1581 [1] (IC50).

As to `Clc1cnccc1COc1ccc2[nH]nc(-c3nc4cc(N5CCCCC5)ccc4[nH]3)c2c1`, in the series on NCI-H1581 [1], half-maximal inhibition (IC50) was put at 3070 nM.

Consider `CC(Oc1ccc2[nH]nc(-c3nc4cc(N(C)C(=O)CN(C)C)ccc4[nH]3)c2c1)c1c(Cl)cncc1Cl` (stereo not drawn), for which the IC50 with NCI-H1581 [1] was found to be 0.8 nM; in series [3] it was 2.5 nM.

As to `CC(Oc1ccc2[nH]nc(-c3nc4c(N5CCCCC5)cccc4[nH]3)c2c1)c1c(Cl)cncc1Cl` (stereo not drawn), the IC50 in [2] is more than 1000 nM.

In the series on NCI-H1581 [1], `CC(Oc1ccc2[nH]nc(-c3nc4cc(N5CCCCC5)ccc4[nH]3)c2c1)c1c(Cl)cncc1Cl` (stereo not drawn) registered an IC50 of 14.1 nM.

With `CC(Oc1ccc2[nH]nc(-c3nc4cc(N5CCCCC5)ccc4[nH]3)c2c1)c1c(Cl)ccnc1Cl` (stereo not drawn), in the series on NCI-H1581 [1], the IC50 stood at 30.8 nM.

Regarding `Fc1ccc2c(-c3nc4cc(N5CCC(N6CCCCC6)CC5)ccc4[nH]3)[nH]nc2c1`, the IC50 was found to be 20.3 nM in [2], 749 nM with NCI-H1581 [1] and 16.4 nM in [3].

In the case of `CC(Oc1ccc2[nH]nc(-c3nc4cc(N5C[C@@H](C)N[C@@H](C)C5)ccc4[nH]3)c2c1)c1c(Cl)cncc1Cl` (stereo partly drawn), the IC50 in the series on NCI-H1581 [1] is 1.9 nM; in series [3], 9 nM.

Turning to `COc1cc(CCc2cc(NC(=O)c3ccc(N4C[C@@H](C)N[C@@H](C)C4)cc3)n[nH]2)cc(OC)c1` [FEXAGRATINIB], the IC50 with NCI-H1581 [1] was 92.1 nM; in “cells [5]”, 6.4 nM; in “cells [6]”, 13.4 nM; in the series “cells [7]” it was 88.4 nM. For the same compound, the inhibition in vivo at 20 mg/kg in the series on NCI-H1581 [4] amounted to 73.9%.

As for `Cc1ccc2[nH]c(-c3n[nH]c4ccc(OC(C)c5c(Cl)cncc5Cl)cc34)nc2c1` (stereo not drawn), the IC50 with NCI-H1581 [1] amounted to 922 nM.

For `C[C@@H](Oc1ccc2[nH]nc(-c3nc4cc(CCO)ccc4[nH]3)c2c1)c1c(Cl)cncc1Cl`, 1.4 nM corresponded to half-maximal inhibition in the series on NCI-H1581 [1] (IC50). For the same compound, the results for the Cmax in series [8] and in series [9] were 735 ng/mL and 195 ng/mL, respectively. The Tmax (as a rule, the time at which the peak concentration occurs) in series [10] turned out to be 0.8 h. In addition, the half-life (as a rule, the time needed for the level to fall by half in the phase considered) in [11] is 7.3 h. The AUC(0-inf) (in general, total exposure, with the tail of the curve extrapolated) in series [12] was determined as 582 ng·h/mL; in series [13], 664 ng·h/mL. The clearance (commonly the volume of plasma or blood freed of the substance per unit of time) in [14] is 28.3 mL/min/kg. Further, the Vd in series [15] turned out to be 17.6 L/kg. Besides, the bioavailability (usually the share of a dose that reaches the circulation, judged against a reference dose that is usually intravenous) in [16] amounted to 22%.

`Cc1cccc2[nH]c(-c3n[nH]c4ccc(OC(C)c5c(Cl)cncc5Cl)cc34)nc12` (stereo not drawn) had an IC50 in the series on NCI-H1581 [1] of more than 10000 nM.

Compound `C[C@H](Oc1ccc2[nH]nc(-c3nc4cc(CCO)ccc4[nH]3)c2c1)c1c(Cl)cncc1Cl` yielded an IC50 with NCI-H1581 [1] of more than 100 nM.

Compound `CC(Oc1ccc2[nH]nc(-c3nc4cc(N5CCCN(C)CC5)ccc4[nH]3)c2c1)c1c(Cl)cncc1Cl` (stereo not drawn) returned a 50% inhibitory concentration (IC50) in the series with NCI-H1581 [1] of 8.1 nM.

`CC(Oc1ccc2[nH]nc(-c3nc4ccccc4[nH]3)c2c1)c1c(Cl)cncc1Cl` (stereo not drawn): in the series on NCI-H1581 [1], half-maximal inhibition (IC50) required 403 nM.

`CCN1CCN(c2ccc3[nH]c(-c4n[nH]c5ccc(OC(C)c6c(Cl)cncc6Cl)cc45)nc3c2)CC1` (stereo not drawn): in the series on NCI-H1581 [1], the IC50 turned out to be 5.9 nM.

As to `CC(Oc1ccc2[nH]nc(-c3nc4cc(F)ccc4[nH]3)c2c1)c1c(Cl)cncc1Cl` (stereo not drawn), in the series with NCI-H1581 [1], the half-maximal inhibitory concentration (IC50) came out at 582 nM.

The compound `CC(Oc1ccc2[nH]nc(-c3nc4ccccc4o3)c2c1)c1c(Cl)cncc1Cl` (stereo not drawn) registered an IC50 in the series on NCI-H1581 [1] of 3040 nM.

Compound `CC(Oc1ccc2[nH]nc(-c3cc4ccccc4[nH]3)c2c1)c1c(Cl)cncc1Cl` (stereo not drawn) came in with an IC50 in the series on NCI-H1581 [1] of 817 nM.

`CC(Oc1ccc2[nH]nc(-c3nc4cc(CCO)ccc4[nH]3)c2c1)c1c(Cl)cncc1Cl` (stereo not drawn): the results for the IC50 (with NCI-H1581 [1]; in series [3]) were 3.3 nM and 12.6 nM, respectively.

In the series on NCI-H1581 [1], `CC(Oc1ccc2[nH]nc(-c3nc4cc(N5CCC(N6CCCCC6)CC5)ccc4[nH]3)c2c1)c1c(Cl)cncc1Cl` (stereo not drawn) showed an IC50 of 10.3 nM.

Compound `CC(Oc1ccc2[nH]nc(-c3nc4cc(N5CCOCC5)ccc4[nH]3)c2c1)c1c(Cl)cncc1Cl` (stereo not drawn) returned a concentration for half-maximal inhibition (IC50) with NCI-H1581 [1] of 2.2 nM.

The values are drawn from ChEMBL document CHEMBL3826910, “Discovery of 3-(5'-Substituted)-Benzimidazole-5-(1-(3,5-dichloropyridin-4-yl)ethoxy)-1H-indazoles as Potent Fibroblast Growth Factor Receptor Inhibitors: Design, Synthesis, and Biological Evaluation” (J Med Chem, 2016).
